The structures appear in SMILES notation. Active and inactive are the calls of the source.

Experiment [1] relates to Mus musculus. The experiment in a line: Antinociceptive activity in CD1 mouse assessed as paw licking and jumping latency at 0.6 nmol, icv measured after 15 to 30 mins by hot plate test. In kind it is functional, organism-based. A digest of the protocol: (§1)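 Male CD-1 mice, 25-30 g, lightly isoflurane-anaesthetised; i.c.v. injection 2 mm caudal, 2 mm lateral to bregma, 3 mm deep, 5 µL. Hot plate held at 55.0 °C; latency to paw lick or jump, cut-off 60 s. Baseline is the mean of three readings 15 min apart. Latencies taken at 15-120 min after dosing and expressed as %MPE.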
Background: Thermal pain tests record how soon the animal reacts.

In experiment [2] the test system is Mus musculus. The experiment in a line: Antinociceptive activity in CD1 mouse assessed as tail withdrawal latency at 3000 nmol, iv measured after 15 to 60 mins by tail flick test relative to vehicle-treated control. In kind it is functional. In short, it runs like this:
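Male CD-1 mice, lightly isoflurane-anaesthetised, given tail-vein injection at 5 mL/kg. Tail-flick latency to radiant heat focused 3-4 cm from the tail tip, cut-off 15 s. Baseline is the mean of three readings; readings at 15-180 min; expressed as %MPE. Mean ± S.E.M.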

Experiment [3] deals with Mus musculus. The experiment can be described thus: Antinociceptive activity in CD1 mouse assessed as paw licking and jumping latency at 3000 nmol, iv measured after 15 to 60 mins by hot plate test relative to vehicle-treated control. In kind it is functional. In short, it runs like this:
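Male CD-1 mice, 25-30 g, lightly isoflurane-anaesthetised, dosed into the tail vein at 5 mL/kg. Hot plate at 55.0 °C; latency to paw lick or jump, cut-off 60 s. Baseline is the mean of three readings 15 min apart; readings to 180 min. %MPE = (post-drug − baseline)/(cut-off − baseline)×100. Mean ± S.E.M.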

Experiment [4] deals with Mus musculus. The experiment can be described thus: Antinociceptive activity in CD1 mouse assessed as paw licking and jumping latency at 0.6 nmol, icv measured after 30 to 45 mins by hot plate test relative to vehicle-treated control. In kind it is functional. A digest of the protocol:
as §1

Experiment [5] deals with Mus musculus. The experiment can be described thus: Antinociceptive activity in CD1 mouse assessed as tail withdrawal latency at 0.6 nmol, icv measured after 15 to 30 mins by tail flick test. The experiment is classed as functional, organism-based. A digest of the protocol:
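Male CD-1 mice given i.c.v. injection (5 µL; 2 mm caudal, 2 mm lateral to bregma, 3 mm deep) under light isoflurane. Radiant heat focused 3-4 cm from the tail tip; withdrawal latency recorded, cut-off 15 s. Baseline is the mean of three readings 15 min apart; readings at 15-120 min; %MPE.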

The target in experiment [6] is Delta-type opioid receptor (Mus musculus, UniProt P32300). The experiment can be described thus: Inhibition of DOR in ICR mouse vas deferens assessed as inhibition of electrically-stimulated muscle contraction after 3 mins. Details: species or system Muscle tissue. A digest of the protocol: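 Vas deferens from male ICR mice, 25-30 g, in Mg-free Krebs at 37 °C under 95% O₂/5% CO₂. Transmural stimulation at 0.1 Hz, 2.0 ms pulses, supramaximal voltage. Cumulative curves over five to seven concentrations; inhibition read 3 min after each addition. IC₅₀ from a Hill fit, at least four assays.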
Sequence of Delta-type opioid receptor (Mus musculus, UniProt P32300) (P32300 whole entry): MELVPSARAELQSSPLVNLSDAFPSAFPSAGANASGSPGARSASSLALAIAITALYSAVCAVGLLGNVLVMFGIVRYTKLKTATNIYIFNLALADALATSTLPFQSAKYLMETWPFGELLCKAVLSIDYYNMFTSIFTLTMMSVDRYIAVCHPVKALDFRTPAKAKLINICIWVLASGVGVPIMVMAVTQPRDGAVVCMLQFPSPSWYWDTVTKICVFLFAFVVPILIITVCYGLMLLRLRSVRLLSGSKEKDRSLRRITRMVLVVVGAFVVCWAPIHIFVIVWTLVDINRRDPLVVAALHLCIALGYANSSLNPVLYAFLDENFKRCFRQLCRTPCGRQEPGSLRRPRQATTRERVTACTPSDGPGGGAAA

Experiment [7] addresses Mu-type opioid receptor (Cavia porcellus, UniProt P97266). The experiment can be described thus: Inhibition of MOR in Hartley guinea pig ileum longitudinal muscle myenteric plexus assessed as inhibition of electrically-stimulated muscle contraction after 3 mins. The experiment is classed as tissue-based. In short, it runs like this: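 Longitudinal muscle-myenteric plexus strips from male Hartley guinea pigs (150-400 g) in oxygenated Krebs at 37 °C. Stimulated at 0.1 Hz, 0.4 ms pulses, supramaximal voltage. […] IC₅₀ by Hill fit, at least four assays.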

In experiment [8] the target is Delta-type opioid receptor (Rattus norvegicus, UniProt P33533). The experiment in a line: Displacement of [3H]Deltorphin from DOR in Sprague-Dawley rat brain membrane after 180 mins by scintillation counting analysis. In kind it is cell membranes. In short, it runs like this: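 Whole brain homogenate from male Sprague-Dawley rats, pre-incubated 30 min at 25 °C to remove endogenous opioids. Six to seven test concentrations; rapid filtration; nonlinear least-squares fit; at least two assays, each in duplicate.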
Sequence of Delta-type opioid receptor (Rattus norvegicus, UniProt P33533) (P33533 whole entry): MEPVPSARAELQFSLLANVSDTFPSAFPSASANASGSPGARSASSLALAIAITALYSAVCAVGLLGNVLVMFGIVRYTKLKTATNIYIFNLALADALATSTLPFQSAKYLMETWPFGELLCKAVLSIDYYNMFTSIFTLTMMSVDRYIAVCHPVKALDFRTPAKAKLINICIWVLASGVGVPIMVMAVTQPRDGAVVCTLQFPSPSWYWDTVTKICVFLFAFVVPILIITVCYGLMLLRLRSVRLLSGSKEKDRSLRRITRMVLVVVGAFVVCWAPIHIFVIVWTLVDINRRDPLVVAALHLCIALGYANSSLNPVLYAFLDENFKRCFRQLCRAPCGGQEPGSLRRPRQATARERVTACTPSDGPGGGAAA
For orientation: In a radioligand displacement assay an active substance lowers the binding of a labelled ligand.

Sequence of Mu-type opioid receptor (P97266 whole entry): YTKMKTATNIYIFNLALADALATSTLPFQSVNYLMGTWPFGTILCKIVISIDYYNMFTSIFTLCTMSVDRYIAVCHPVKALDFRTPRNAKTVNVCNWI

On to `C[C@@H](NC(=O)[C@@H](N)Cc1ccc(O)cc1)C(=O)NCC(=O)N[C@@H](Cc1ccccc1)C(=O)NNC(=O)[C@H](Cc1ccccc1)NC(=O)CNC(=O)[C@@H](C)NC(=O)[C@@H](N)Cc1ccc(O)cc1` [BIPHALIN], for which the outcome in experiment [1], in experiment [2], in experiment [3] and in experiment [5] was Active. Moreover, the MPE in experiment [4] amounted to 100%.
Consider `C[C@@H](NC(=O)C[C@@H](N)Cc1ccc(O)cc1)C(=O)NCC(=O)N[C@@H](Cc1ccccc1)C(=O)N[C@H](CC(=O)N[C@H](C)C(=O)NCC(=O)N[C@@H](Cc1ccccc1)C(N)=O)Cc1ccc(O)cc1`, for which the IC50 (usually the concentration that gives 50% inhibition) in experiment [6] was found to be 710 nM; in experiment [7] it was 670 nM. Also, the Ki – broadly, a measure of affinity in units of concentration, obtained from inhibition or displacement – in experiment [8] turned out to be 480 nM.

Source of the values: ChEMBL document CHEMBL2321865 (J Med Chem, 2013).
